Tested on: MS2 coat protein
Assay: apparent Kd, MS2 coat protein; higher = weaker binding; RNA-MaP array; FMN 200 µM where present
Outline: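 Binding was read on Illumina sequencing-chip clusters where stalled E. coli RNA polymerase had transcribed each design. A titration of SNAP-549-labelled MS2 coat protein began at 0.7 or 1.5 nM and doubled to 3 µM, once without ligand and once with constant ligand, in 100 mM Tris-HCl pH 7.5, 80 mM KCl, 4 mM MgCl2, BSA, DTT, yeast tRNA and Tween-20. The apparent Kd is the median of filtered per-cluster binding-curve fits, based on green signal normalised to red-channel RNA signal and control-cluster median Fmax.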

[1] = designed as: OFF switch for flavin mononucleotide, no ligand
[2] = ligand present: flavin mononucleotide, designed as: OFF switch for flavin mononucleotide
[3] = ligand present: flavin mononucleotide, designed as: ON switch for flavin mononucleotide
[4] = designed as: ON switch for flavin mononucleotide, no ligand

Sequence | apparent Kd [1] [nM] | apparent Kd [2] [nM] | apparent Kd [3] [nM] | apparent Kd [4] [nM]
GGAUAGGACAGAGGAUAUACGGAUAGGAUCUACUAUCCUCCUUAAAUAACAUGAGGAUCACCCAUGUAGAAGGCUGUCCUAUCG | 16.9 | 40.5 |  | 
UGUGUGUGUGUGAGGAUAUCGGGCCCGAAAGGGCCCGAGAAGGCACAUGAGGAUCACCCAUGUAAGCGCGCGCG | 321 | 108 |  | 
CGUUUAUAUAUGGGUUUAUAUUAUGAGGAUAUCAAUAUUUAAUACAUGAGGAUCACCCAUGUUACUGAGAAGGCAUAAUUAACG |  |  | 6.99 | 
CUGCCUUAUGUAGGAUAUGCAUAGCAUUGCUAUGCAGAAGGACAUGAGGAUCACCCAUGUAUGUUAUCAAUACAUAUCUGGCAG | 17.5 | 54.5 |  | 
CUGGAUCACGCAGGAUAUUACAUGAGGAUCACCCAUGUCAGAACUGCAAUAUCGUCUCCUCGUUGUGAGAAGGGCGGAAUCAUA | 13.8 | 19.9 |  | 
UUUUUACAUGAGGAUCACCCAUGUCAGGAUAUCCUUAUAUUUUAUUAUUUUAUUUUUUGGAGAAGGGACUAUUA | 367 | 225 |  | 
AAGAAACAUGAGGAUCACCCAUGUGAGGAUAUGUAAAAUAAAAUAAAAUAAAUAAUAAACAGAAGGCACAAAGG | 68 | 76.5 |  | 
AGUCGGCAUGAGAAGGGUUACAUGAGGAUCACCCAUGUGAUCAAAUCGUUAACAGGAUAUCAGGCGUCGGGCUUUACCCGGAGG | 19.5 | 125 |  | 
GGAGCACACAUUAACAUGAGGAUCACCCAUGUCAAUAGACAUGAGGAUAUGGAUCCGAAAAGGAUCCAGAAGGCAUGGUGCUCC |  |  | 10 | 130
CCGUUACAUGAGGAUCACCCAUGUGAGGAUAUGGUUCGGUACUGUCCUGUCGCGUACUCCAGAAGGCACGUGUC | 33.5 | 34.8 |  | 
ACGGUGGUCACAGGAUAUCCGGCCCGCGGGCCUGGAGAAGGGUGACUCAGAACCACAUGAGGAUCACCCAUGUGCCUUGCCGUA |  |  | 48.7 | 250
CCUUUGAAGAUCCUAGUUUUCGACAUGAGGAUCACCCAUGUGCAGGAUAUCGUGCCAGUGCUGUGCGAGAAGGGCAGUCUCUGC | 63.2 | 70.9 |  | 
GGGUACAUCGGAGGAUAUCAUGUAAAUACAUGAGGAUCACCCAUGUCGAUGGAGACAUCGGAGAUUGAGAAGGCCGAUGUACAG |  |  | 8.38 | 146
UAUUUGUGAGGAUAUGAGUCGUAGAACAAUAGUACUACGUCUCAGAAGGCACAUGAGGAUCACCCAUGUACCUC | 17.9 | 122 |  | 
GUGGUGAAUUAAGGAUAUCGAGUCUAGAUGUUAAACAUGAGGAUCACCCAUGUGGGUUGCGGUGUCGAGAAGGUAAUUUACGGG |  |  | 33.9 | 64.3
UAUAUAUAAUAUAUUAACAUGAGGAUCACCCAUGUCGCUAGACAGGAUAUAUUUAAUUUUUUUAAGUAGAAGGGUCAUAUAAUU |  |  | 80.9 | 68.3
UGAGCCUCGUGAGGAUAUACAUGAGGAUCACCCAUGUAAAUGGAAUAACGGAGGAAACUCCGAAUGUAGAAGGCACGAGGCUCA | 81.3 | 840 |  | 
UCAACUCCCGUCAGGAUAUGUUGCUCUAGGGAGCAGUAGAAGGGACAUGAGGAUCACCCAUGUUAUCCGUGUAU | 17.2 | 20.6 |  | 

Sequence | apparent Kd [1] [nM] | apparent Kd [2] [nM] | apparent Kd [3] [nM] | apparent Kd [4] [nM]
AGUAAGAUGCAGAAGGUGUUAGCUAGAGCUACGACAUGAGGAUCACCCAUGUACUAAAACCCGUACAAGGAUAUGCAUCUUACA |  |  | 6.47 | 8.17
AGCGCGGUCCACUUGGACGCCUACGAGGAUAUCCUGUCACAUGAGGAUCACCCAUGUAGGCACAUGGAGAAGGCGUAGAAAUCA |  |  | 7.22 | 60.9
GUUCUCGGAGGAUAUACACAGUGAGAACCCGCGCAAGCGGGACAUGAGGAUCACCCAUGUAGAAGGUCGAGCAA | 70.2 | 170 |  | 
GAAAACGCAGAGGAUAUUCCAGAUCUAAGCUGCGAAGAAGGCUGCACAUGAGGAUCACCCAUGUGGUCUUUAAA | 18.8 | 116 |  | 
CCUAAGGACACAGGAUAUAGCGUGGUGGCUAGACUCCAACGGCGAGCGGCGCUAGAAGGGUGACCACAUGAGGAUCACCCAUGU |  |  | 193 | 553
CUGUUAUAGAUCCAUUUUUUCAACAUGAGGAUCACCCAUGUGCAGGAUAUCGUGAUUAUUUUCAUCGAGAAGGGCAUAAUCACG | 46.6 | 51 |  | 
GCGUAACAUGAGGAUCACCCAUGUACUCGAGAAAUCGAGUGUAGAAGGGUGACCGGUCGUUUGGCACAGGAUAUACACGCUGUG |  |  | 14.1 | 31.1
GGGAAGUGAGGAUAUGCUGCUCGUCACUUGCGUGAUGAGUAGCAGAAGGUACAUGAGGAUCACCCAUGUAAAAA | 29.6 | 19 |  | 
CUGUUUCGUGUAGGAUAUGCAUAUUCCCAUUAUGCAGAAGGACAUGAGGAUCACCCAUGUAUGUUAUUAUCAUGUGUUACAUGC | 51 | 432 |  | 
UGUCGGAGCGGAGGAUAUUACAUGAGGAUCACCCAUGUAUGAACCAAUAGCUGGAAACAGCAAUGUAAGAAGGCUGCUCCGACA | 9.67 | 131 |  | 
GCACGGCGUGUAGGAUAUGCAUAGCAUUGCUAUGCAGAAGGACAUGAGGAUCACCCAUGUAUGUAUUCCAUACAUUUCCCGUGC | 6.42 | 7.31 |  | 
ACUCUGCGAGGAUAUACAUGAGGAUCACCCAUGUGCGAGUUACUUGUGAGGUCGGUUGGUAGAAGGCGCGGAGA | 99.4 | 134 |  | 
ACAGGAAACACAGGAUAUGAGCGAAAUAGAGACAUGAGGAUCACCCAUGUACCGUAGAGAACCGGUCAGAAGGGUGACUCCCGU |  |  | 18.9 | 25.4
GGCUAGGACAGAGGAUAUACGUGCUAGAGAUACUAGCAAAAUUUCCUCACAUGAGGAUCACCCAUGUAGAAGGCUGUCCUAUCG | 18.4 | 458 |  | 
CCCAAACUUGGGCUUGGUGGUGCAUAGGAUAUCCUUGGACAUGAGGAUCACCCAUGUACAACUGUGGAGAAGGGUGCAGGACCU |  |  | 39.6 | 227
GGCCUACGAGGAUAUCGCUAGCGGGACAUGAGGAUCACCCAUGUGUCGGACCGCGUCAUGCGAGAAGGUGUAAUGA | 17.6 | 18.4 |  | 
AAGCUGCGCCAGAAGGGACCGACAUGAGGAUCACCCAUGUCCACAAGAGUCAGGAUAUGGCGUGGAGGCUCGUUUAAGUCCAGG |  |  | 5.19 | 11.1
AGCUAGUCAGGAUAUACGAACAUGUCAAAAGACGUGAAGGGACAUGAGGAUCACCCAUGUAGAAGGGACUAGCC | 26.7 | 170 |  | 

From the EternaBench riboswitch data
